This is a sample that favours compounds with a hit; in the whole collection about 2.5% have one here.
T cell HTS: T cell immune modulation candidate | hit rate 0.068% among 330,000 | response (vesicle binding), % at 7 µM | 2C CD8+ T cell-vesicle binding, flow cytometry; active compounds read low;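 active = response, share of CD8 T cells binding vesicles, and their 90th percentile fluorescence all below set limits, cut at about 80% in these data, passing the limit was not always enough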;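 also: values below 100% mean blocked vesicle binding to the CD8+ T cells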
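Material: 2C TCR transgenic mouse naive CD8+ T cells, MACS-purified. Also added: QL9-charged Drosophila Ld/ICAM-1/B7-1 vesicles. Timing: binding 1.5 h at 37 °C. Measured by: high-throughput flow cytometry with anti-B7-1 and anti-CD8 staining. Read-out: percent CD8+ FL2 mean versus row control. Controls: Unloaded micro-vesicles (low), QL9 vesicles with 0.7% DMSO (high).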
MEKK2 mut-MEK5: signal of MEK5 binding to mutant human MEKK2 PB1 domain; AID 1530; percent response, % at 10 µM; bead flow cytometry, Alexa488-MEK5 binding to MEKK2 mutant; hit rate 0.35% among 290,000; in the data active = percent response above about 24%, passing the limit was not always enough
MEKK2 WT-MEK5: raises or lowers MEK5 binding to wildtype human MEKK2 PB1 domain. Q9Y2U5. bead flow cytometry, Alexa488-MEK5 binding to MEKK2 WT; actives lie on both sides. binding response (% of control), % at 10 µM. hit rate 1.1% among 290,000. AID 1531; in the data active = binding response below about 67% or above about 130%
MEKK3 PB1 HTS: raises or lowers MEK5 binding to the human MEKK3 PB1 domain | bead-based flow cytometry, Alexa488-MEK5 binding to MEKK3; actives lie on both sides; 0 = blocked by unlabeled MEK5, 100 = vehicle | binding response (% of control), % at 10 µM | Q99759 | hit rate 1.4% among 290,000 | AID 1529;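 active = binding response more than 3 SD above or below the average of its plate-row segment, actives on both sides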;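 also: Alexa488 bead fluorescence after subtracting the streptavidin-only scavenger bead signal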
Target sequence (Q99759 whole entry, looked up, the tested form may be a part): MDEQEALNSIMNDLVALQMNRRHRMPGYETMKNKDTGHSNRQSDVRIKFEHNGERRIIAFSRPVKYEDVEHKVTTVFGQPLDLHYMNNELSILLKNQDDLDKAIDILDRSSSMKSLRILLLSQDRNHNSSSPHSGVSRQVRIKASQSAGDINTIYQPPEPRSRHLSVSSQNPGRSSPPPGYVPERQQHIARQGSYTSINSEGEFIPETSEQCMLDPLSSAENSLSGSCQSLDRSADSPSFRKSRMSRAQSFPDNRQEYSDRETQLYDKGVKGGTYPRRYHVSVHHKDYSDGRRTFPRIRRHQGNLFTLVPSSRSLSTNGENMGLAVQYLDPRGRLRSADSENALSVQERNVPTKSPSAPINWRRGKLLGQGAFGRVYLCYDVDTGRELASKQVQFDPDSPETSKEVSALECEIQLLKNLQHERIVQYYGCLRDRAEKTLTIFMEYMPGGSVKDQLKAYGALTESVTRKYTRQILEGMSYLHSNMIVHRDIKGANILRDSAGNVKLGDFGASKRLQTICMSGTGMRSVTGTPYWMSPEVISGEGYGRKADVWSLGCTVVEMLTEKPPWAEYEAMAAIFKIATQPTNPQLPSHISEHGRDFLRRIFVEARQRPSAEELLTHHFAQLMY
UCH37 DUB inh: blocks the human deubiquitinase UCH37; Q9Y5K5; purified proteasome/UCH37, Ub-AMC cleavage fluorescence; inhibition, % (concentration not given with the values); hit rate 0.33% among 330,000;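 active = mean inhibition over replicate wells above about 20%, limit read from the data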
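System: Proteasome-associated human UCH37 deubiquitinase; Input: 0.15 nM proteasome in added enzyme buffer; Also added: Ub-AMC substrate from 1 µM stock; Incubation: 30 min compound-proteasome preincubation then 25 min substrate reaction, room temperature; Detection: fluorescence, ex 355 nm, em 460 nm; Read-out: % inhibition of Ub-AMC cleavage fluorescence; Benchmarks: no-proteasome and no-compound wells.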
Rce1 inhib: inhibitors of yeast Ras-converting enzyme; Q03530; yeast membranes, quenched prenylated peptide cleavage fluorescence; calls only; hit rate 0.27% among 290,000;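 active = fall in fluorescence gain of 50% or more versus controls, with final raw signal at or below 3038400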
MEKK2wt confirm: raises or lowers MEK5 binding to wildtype human MEKK2, retest; hit rate 2.4% among 5,900; bead flow cytometry, Alexa488-MEK5 binding to MEKK2 WT; actives lie on both sides; shares compounds with MEKK3 PB1 HTS; binding response (% of control), % at 10 µM; in the data active = binding response below about 16% or above about 210%; inactive = in between
MEKK2mut-MEK5: signal of MEK5 binding to mutant human MEKK2, retest; percent response, % at 10 µM; AID 1893; bead flow cytometry, Alexa488-MEK5 binding to MEKK2 mutant; shares compounds with MEKK3 PB1 HTS; hit rate 2% among 5,900; in the data active = percent response mostly above about 71%, no sharp cut-off; inactive = mostly below about 38%;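 also: higher means compound restores mutant binding toward wildtype level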
MEKK3-MEK5 inh: MEKK3-MEK5 PB1 inhibition, single concentration confirmation. shares compounds with MEKK3 PB1 HTS. bead flow cytometry, Alexa488-MEK5 binding to MEKK3; active compounds read low. binding response (% of control), % at 10 µM. hit rate 1.8% among 5,900;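 active = binding response below 72% of control, or above a set upper limit, though filed actives all read lower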;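 also: lower values mean stronger disruption of MEK5 binding to MEKK3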
Hits are given with their value; n = inactive; u = inconclusive; x = no result shown; + = active, no number; [ ] = remark or other dose.

SMILES | T cell HTS | MEKK2 mut-MEK5 | MEKK2 WT-MEK5 | MEKK3 PB1 HTS | UCH37 DUB inh | Rce1 inhib | MEKK2wt confirm | MEKK2mut-MEK5 | MEKK3-MEK5 inh
Cc1ccc(NC(=O)C(=O)NCCOc2ccc(Cl)cc2)c(C)c1 | n | n | n | 128.0 | n | n | n | n | n
CCOc1ccccc1OCCCC(=O)Nc1sccc1C(N)=O | n | n | n | 151 | n | n | n | n | n
CCCCNC(=O)Cn1nc(Cc2ccncc2)c2ccccc2c1=O | n | n | n | n | n | n | x | x | x
Cc1c(C=NNC(=O)c2ccc3c(c2)OCO3)cnn1C | x | x | x | x | n | x | x | x | x
O=C(C[n+]1ccc(-c2cc(C(=O)Nc3cccc(C(F)(F)F)c3)c3ccccc3n2)cc1)c1cccc([N+](=O)[O-])c1 | n | n | 158.0 | n | n | n | n | 99.0 | n
CCOP(=O)(c1ccccc1)C(O)c1ccc(Br)cc1 (stereo not given) | n | n | n | 134.0 | n | n | n | n | n
CC(=O)N(CN1C(=O)c2ccccc2C1=O)c1ccccc1 | n | n | n | n | n | n | x | x | x
C#CCn1c(-c2cccs2)nc2ccccc21 | n | n | n | n | n | n | x | x | x
COc1ccc(C(=O)NN=CC(C)c2ccccc2)cc1OC (stereo not given) | x | x | x | x | n | x | x | x | x
CC(=NNC(=O)CCCCCNC(=O)c1ccccc1)c1ccccc1O | x | x | x | x | n | x | x | x | x
O=C(C[n+]1ccccc1)Nc1ccccc1 | n | x | x | x | n | n | x | x | x
O=C(C[n+]1ccc(Cc2ccccc2)cc1)Nc1ccccc1 | n | 64 | n | n | n | n | n | n | n
Cc1cc(C)nc(SCc2cc(=O)c(OC(=O)c3ccco3)co2)n1 | n | n | n | n | n | n | x | x | x
CCOC(=O)c1c(NC(=O)c2ccc(N3C(=O)[C@@H]4[C@H](C3=O)[C@H]3C=C[C@@H]4C3)cc2)sc2c1CCCC2 | n | n | n | 145.0 | n | n | n | n | n
C/C(=N/NC(=O)c1ccoc1C)c1ccc(N2CCOCC2)cc1 | n | n | n | 131.0 | x | n | n | n | n
O=C(Cc1ccc2cccnc2c1)c1ccc(O)cc1O | n | n | -1.0[inhibitor] | 2.0[inhibitor] | n | n | n | n | n
CCOC(=O)c1c(NC(=O)C2CCCN(S(=O)(=O)c3ccc(C)cc3)C2)sc2c1CCCC2 (stereo not given) | n | n | n | 141.0 | n | n | n | n | n
O=C(O)c1[nH]c2ccccc2c1CC(=O)N1CCN(c2ccccc2)CC1 | n | n | n | 132 | n | x | n | n | n
CCOC(=O)c1c(NC(=O)Cn2cnc([N+](=O)[O-])n2)sc2c1CCCC2 | n | n | n | 130.0 | n | n | n | n | n
COc1cc2[nH]c3c(Cl)ncnc3c2cc1OC | n | n | n | 71[inhibitor] | n | n | n | n | n
CCC(Cc1ccccc1)=NNC(=O)c1cc(C)oc1C | x | x | x | x | n | x | x | x | x
CCc1nc(SCC(=O)Nc2c(C)nn(C)c2C)c2cnn(-c3ccccc3)c2n1 | x | x | x | x | n | n | x | x | x
O=C(CN1CCN(Cc2ccccc2Cl)C1=O)NCCCN1CCOCC1 | n | n | n | n | n | n | x | x | x
Nn1cnnc1NN=Cc1ccc(Cl)c([N+](=O)[O-])c1 | x | x | x | x | n | x | x | x | x
CC(/C=N\NC(=O)CN1CCN(S(=O)(=O)c2ccc(C)cc2)CC1)=C\c1ccccc1 | n | n | n | 132 | x | + | n | n | n
Cc1cc(C)c2c(n1)nn1c(NCCCN(C)C)cc(C)nc21 | n | n | n | n | n | u | x | x | x
Cc1c(CN(C)C)c2c(n1Cc1ccccc1)C(=O)c1ccc(Br)cc1-2 | n | n | 139 | n | n | n | n | n | n
CC(=NNC(=O)c1ccccc1O)c1ccc(NC(=O)c2ccccc2)cc1 | x | x | x | x | n | x | x | x | x
CCN(CC)C(=S)Nc1ccc(OC)cc1 | n | n | n | 155.0 | n | n | n | n | n
C/C(=N\NC(=O)c1cc(O)cc(O)c1)c1ccc(NC(=O)Cc2ccccc2)cc1 | n | n | 68.0[inhibitor] | 71.0[inhibitor] | x | n | n | n | 70.0
